As usually defined, the inhibition is the share of the control response that was lost under treatment. As a reminder, the Ki is the equilibrium dissociation constant of an inhibitor or competing ligand from its target. A low value points to higher affinity. In general, IC50 refers to the concentration that inhibits the measured activity by half. A high value points to weaker potency in that assay.

Molecules are shown by their SMILES. Where a SMILES comes first, the peptide text is derived from it. [ ]: non-standard residue; d: D form. The star is where a group is joined. ξ: configuration not given here. ξF = NC(Cc1ccccc1)C(=O)O; Cbz = O=C(OCc1ccccc1)*

This passage reports inhibition, Ki and IC50 results from ChEMBL document CHEMBL1139620, “Synthesis of a small library of diketopiperazines as potential inhibitors of calpain” (Bioorg Med Chem Lett, 2005).

In experiment [1] the target is T1, Calpain-1 catalytic subunit (Homo sapiens) (UniProt P07384).
T1 sequence (whole entry): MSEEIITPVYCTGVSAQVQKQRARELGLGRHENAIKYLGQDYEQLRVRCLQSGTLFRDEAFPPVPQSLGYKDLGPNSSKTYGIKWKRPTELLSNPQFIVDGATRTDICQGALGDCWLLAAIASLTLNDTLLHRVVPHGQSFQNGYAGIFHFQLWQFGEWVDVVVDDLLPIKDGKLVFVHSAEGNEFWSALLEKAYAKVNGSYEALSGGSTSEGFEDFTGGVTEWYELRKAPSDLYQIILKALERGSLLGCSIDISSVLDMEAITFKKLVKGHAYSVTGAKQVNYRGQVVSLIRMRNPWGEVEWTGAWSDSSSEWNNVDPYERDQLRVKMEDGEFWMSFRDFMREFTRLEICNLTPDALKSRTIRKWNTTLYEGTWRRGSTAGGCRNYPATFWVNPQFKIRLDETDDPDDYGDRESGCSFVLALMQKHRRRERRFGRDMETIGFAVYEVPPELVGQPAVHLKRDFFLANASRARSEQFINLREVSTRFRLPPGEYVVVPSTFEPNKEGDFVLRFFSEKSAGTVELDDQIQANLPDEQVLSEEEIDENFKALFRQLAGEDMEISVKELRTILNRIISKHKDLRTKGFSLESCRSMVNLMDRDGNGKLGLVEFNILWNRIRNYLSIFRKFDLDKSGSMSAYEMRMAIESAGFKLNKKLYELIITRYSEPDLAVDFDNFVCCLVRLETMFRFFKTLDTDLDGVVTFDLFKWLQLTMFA
The experiment is described as follows: Percent inhibition of human calpain 1 at 580 uM; Inhibition within […]. The method in brief: (§1)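 Recombinant human calpain I expressed in baculovirus, continuous fluorescence assay with Suc-Leu-Tyr-AMC (8 mM stock) in Tris 50 mM pH 7.3, EDTA 0.5 mM, βME 10 mM. Started with CaCl2 (40 mM stock). Ex 380/em 460 nm, linear for at least 2 min. Percent inhibition is the drop in initial rate against DMSO-only controls at the highest concentration tested. Values are within 10%.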

Experiment [2] concerns the target T1, Calpain-1 catalytic subunit (Homo sapiens). The experiment is described as follows: Percent inhibition of human calpain 1 at 300 uM; Inhibition within […]. The method in brief: as §1
The target is the same in experiment [3]. As to the kind of experiment: Percent inhibition of human calpain 1 at 350 uM; Inhibition within […]. The method in brief:
as §1

Experiment [4] can be described thus: Binding affinity for rat erythrocyte calpain.
The target of experiment [5] is T1, Calpain-1 catalytic subunit (Homo sapiens). The experiment is described as follows: Percent inhibition of recombinant human calpain 1 at highest concentration of 150 uM; Inhibition values are within […]. The method in brief: as §1
The target is the same in experiment [6]. As to the kind of experiment: Percent inhibition of human calpain 1 at 97 uM; Inhibition within […]. An outline of the steps:
as §1

Experiment [7] shares this target. The experiment is described as follows: Percent inhibition of human calpain 1 at 610 uM; Inhibition within […]. The method in brief: as §1
Experiment [8] has the same target. As to the kind of experiment: Percent inhibition of human calpain 1 at 90 uM; Inhibition within […]. The method in brief:
as §1

The target is the same in experiment [9]. The experiment is described as follows: Percent inhibition of human calpain 1 at 650 uM; Inhibition within […]. An outline of the steps: as §1
Experiment [10] shares this target. The experiment is described as follows: Percent inhibition of human calpain 1 at 110 uM; Inhibition within […]. An outline of the steps:
as §1

For experiment [11] the target is unchanged. As to the kind of experiment: Percent inhibition of human calpain 1 at 100 uM; Inhibition within […]. The method in brief:
as §1

Experiment [12] shares this target. As to the kind of experiment: Percent inhibition of human calpain 1 at 550 uM; Inhibition within […]. An outline of the steps: as §1
Experiment [13] in a line: Concentration required for inhibition of calpain. An outline of the steps:
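Calpain I (recombinant human, baculovirus-expressed) was hydrolysing Suc-Leu-Tyr-AMC in Tris 50 mM pH 7.3 with EDTA 0.5 mM and βME 10 mM, activated by CaCl2 (40 mM stock). Fluorescence was followed continuously at ex 380/em 460 nm. The value is the concentration giving a 50% decrease in initial hydrolysis rate relative to DMSO controls.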

Experiment [14] concerns the target T1, Calpain-1 catalytic subunit (Homo sapiens). As to the kind of experiment: Percent inhibition of human calpain 1 at 190 uM; Inhibition within […]. The method in brief:
as §1

Experiment [15] shares this target. The experiment is described as follows: Percent inhibition of human calpain 1 at 180 uM; Inhibition within […]. An outline of the steps:
as §1

Experiment [16] has the same target. As to the kind of experiment: Percent inhibition of human calpain 1 at 170 uM; Inhibition within […]. The method in brief:
as §1

Experiment [17] has the same target. As to the kind of experiment: Percent inhibition of human calpain 1 at 360 uM; Inhibition within […]. An outline of the steps:
as §1

Experiment [18] has the same target. The experiment is described as follows: Percent inhibition of human calpain 1 at 130 uM; Inhibition within […]. An outline of the steps:
as §1

For experiment [19] the target is unchanged. The experiment is described as follows: Percent inhibition of human calpain 1 at 120 uM; Inhibition within […]. An outline of the steps: as §1
Experiment [20] has the same target. As to the kind of experiment: Percent inhibition of human calpain 1 at highest 200 uM; Inhibition within […]. An outline of the steps:
as §1

Experiment [21] shares this target. The experiment is described as follows: Percent inhibition of human calpain 1 at 280 uM; Inhibition within […]. An outline of the steps: as §1
Experiment [22] has the same target. As to the kind of experiment: Percent inhibition of human calpain 1 at 210 uM; Inhibition within […]. An outline of the steps: as §1
For experiment [23] the target is unchanged. The experiment is described as follows: Percent inhibition of human calpain 1 at 920 uM; Inhibition within […]. The method in brief: as §1
Experiment [24] shares this target. The experiment is described as follows: Percent inhibition of human calpain 1 at 500 uM; Inhibition within […]. An outline of the steps: as §1
For experiment [25] the target is unchanged. As to the kind of experiment: Percent inhibition of human calpain 1 at 680 uM; Inhibition within […]. An outline of the steps: as §1
Experiment [26] shares this target. As to the kind of experiment: Percent inhibition of human calpain 1 at 160 uM; Inhibition within […]. An outline of the steps:
as §1

In experiment [1], `C[C@H](O)[C@@H]1NC(=O)[C@H](Cc2ccc(O)cc2)NC1=O` had an inhibition of 0%. Compound `O=C1N[C@@H](Cc2ccccc2)C(=O)N[C@H]1COCc1ccccc1` displayed an inhibition in [2] of 0%. In experiment [3], `Cc1ccc(S(=O)(=O)/N=C(/N)NCCC[C@@H]2NC(=O)[C@H](Cc3ccccc3)NC2=O)cc1` registered an inhibition of 0%.

The compound `CC(C)[C@H](NC(=O)OCc1ccccc1)C(=O)NC(C=O)Cc1ccccc1` (stereo partly drawn) (Cbz-Val-[ξF]-aldehyde) had a Ki in [4] of 10 nM. For the compound `COC(=O)C[C@@H]1NC(=O)[C@H](COCc2ccccc2)NC1=O`, in experiment [5], the inhibition came out at 0%.

Compound `O=C1N[C@@H](Cc2ccc(OCc3ccccc3)cc2)C(=O)N[C@H]1Cc1ccc(OCc2ccccc2)cc1` came in with an inhibition in experiment [6] of 50%. For the compound `COC(=O)C[C@H]1NC(=O)[C@H](Cc2ccccc2)NC1=O`, the inhibition in [7] turned out to be 25%.

In [8], `COC(=O)C[C@@H]1NC(=O)[C@H](Cc2ccc(O)cc2)NC1=O` gave an inhibition of 25%. `CN1C(=O)[C@H](Cc2ccc(OCc3ccccc3)cc2)N(C)C(=O)[C@@H]1Cc1ccc(OCc2ccccc2)cc1` returned an inhibition in [3] of 50%. `O=C1N[C@@H](Cc2ccc(OCc3ccccc3)cc2)C(=O)N[C@H]1Cc1ccccc1` came in with an inhibition in [9] of 50%. `CC(C)C[C@@H]1NC(=O)[C@H](COCc2ccccc2)NC1=O`: the inhibition in [10] amounted to 0%.

In turn, `O=C1N[C@@H](Cc2c[nH]c3ccccc23)C(=O)N[C@H]1Cc1ccccc1` displayed an inhibition in [11] of 0%. Consider `CC(C)c1ncc(Cc2ccccc2)nc1O`, for which the inhibition in experiment [12] was found to be 0%. The IC50 in experiment [13] stood at 1300 nM. On to `CC(C)C[C@@H]1NC(=O)[C@H](Cc2ccc(O)cc2)NC1=O`, for which the inhibition in experiment [14] was 0%. On to `O=C1N[C@@H](Cc2c[nH]c3ccccc23)C(=O)N[C@H]1Cc1c[nH]c2ccccc12`, for which the inhibition in experiment [15] worked out at 0%. For `Cc1ccc(S(=O)(=O)/N=C(/N)NCCC[C@@H]2NC(=O)[C@H](Cc3ccc(O)cc3)NC2=O)cc1`, in experiment [16], the inhibition stood at 0%.

The compound `COc1c([C@@H](O)CC(C)C)ccc2c1C(=O)OCc1cc(C)cc(O)c1O2` [PENICILLIDE] returned an IC50 in [13] of 7100 nM. Turning to `CN1C(=O)[C@H](Cc2ccc(O)cc2)N(C)C(=O)[C@@H]1Cc1ccccc1`, the inhibition in experiment [17] was 0%. For the compound `C[C@H](O)[C@@H]1NC(=O)[C@H](Cc2ccccc2)NC1=O`, the inhibition in experiment [14] was determined as 30%. For `CN1C(=O)[C@H](Cc2ccccc2)N(C)C(=O)[C@@H]1Cc1ccccc1`, the inhibition in [2] turned out to be 0%. As to `CC(C)C[C@@H]1NC(=O)[C@H](Cc2ccccc2)NC1=O`, the inhibition in [18] worked out at 0%.

`COC(=O)C[C@@H]1NC(=O)[C@H](Cc2ccc(OCc3ccccc3)cc2)NC1=O` returned an inhibition in [19] of 0%.

In the case of `O=C1N[C@@H](Cc2c[nH]c3ccccc23)C(=O)N[C@H]1COCc1ccccc1`, the inhibition in experiment [20] worked out at 0%. The compound `O=C1N[C@@H](Cc2ccccc2)C(=O)N[C@H]1Cc1ccccc1` came in with an inhibition in experiment [21] of 0%.

The compound `O=C1N[C@@H](Cc2ccc(O)cc2)C(=O)N[C@H]1Cc1ccccc1` returned an inhibition in experiment [15] of 0%. `O=C(O)/C(S)=C/c1ccc(I)cc1` returned a half-maximal inhibitory concentration (IC50) in experiment [13] of 400 nM. Take `COC(=O)C[C@H]1NC(=O)[C@H](Cc2ccc(O)cc2)NC1=O`: in experiment [22], the inhibition was 0%. With `CC(C)C[C@@H]1NC(=O)[C@H](Cc2c[nH]c3ccccc23)NC1=O`, the inhibition in experiment [23] was determined as 0%.

For `O=C1N[C@@H](Cc2ccc(O)cc2)C(=O)N[C@H]1Cc1ccc(O)cc1`, the inhibition in experiment [24] is 0%. In the case of `O=C1N[C@@H](Cc2c[nH]c3ccccc23)C(=O)N[C@H]1Cc1ccc(O)cc1`, the inhibition in experiment [5] came out at 0%. `CN1C(=O)[C@H](Cc2ccc(O)cc2)N(C)C(=O)[C@@H]1Cc1ccc(O)cc1` yielded an IC50 in [13] of 800 nM. Also, the inhibition in [25] was 0%.

Compound `O=C1N[C@@H](Cc2ccc(O)cc2)C(=O)N[C@H]1COCc1ccccc1` had an inhibition in experiment [19] of 0%. Compound `CC(C)[C@@H]1NC(=O)[C@H](Cc2ccc(OCc3ccccc3)cc2)NC1=O` gave an inhibition in [20] of 0%.

With `COC(=O)C[C@@H]1NC(=O)[C@H](Cc2ccccc2)NC1=O`, the inhibition in [26] was 13%.
